Values joined by “and” are separate entries in the source; they are usually repeats but may differ in a detail not shown here. Identical values can stand only once.
Tests used:
Rattus norvegicus [1] = assay: Percent increase in liver weight in rats when administered perorally; format: functional
Rattus norvegicus [2] = assay: Percent change in high density lipoproteins cholesterol concentration in serum from hypercholesterolemic rats at dose 40 mg/kg (po); format: functional
How it was run: (§1)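 Rats were fed 1.5% cholesterol/0.5% cholic acid diet for 7 days, with compounds given by gavage over the last 4 days as a 0.5% Methocel suspension (0.5 mL/100 g). Rats were fasted overnight, killed on day 8 and bled under light CO₂ anesthesia. HDL was isolated by heparin-MnCl₂ precipitation (8000 rpm, 15 min, 4 °C). Total and HDL cholesterol were measured enzymatically-colorimetrically; % change vs control.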

Rattus norvegicus [3] = assay: Percent change in total cholesterol concentration in serum from hypercholesterolemic rats at dose 40 mg/kg (po); format: functional
Rattus norvegicus [4] = species: Rattus norvegicus; assay: Compound was tested in vitro for inhibition of Cholesterol biosynthesis in rat liver slices, % inhibition of [14C]acetate incorporation in cholesterol at 5 e10-5 concentration; format: functional
How it was run: (§2)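 Liver slices (250 mg) from fed male rats were incubated in Krebs-Ringer bicarbonate, pH 7.4, with 4 mM [2-¹⁴C]acetate under 95% O₂-5% CO₂. Compounds were tested at a final 2 × 10⁻⁴ M, or 5 × 10⁻⁵ M for one compound. ¹⁴C incorporation into cholesterol and into petroleum-ether-soluble nonsaponifiable neutral lipids gave % inhibition; mean of four determinations.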

Rattus norvegicus [5] = species: Rattus norvegicus; assay: Compound was tested in vitro for inhibition of Cholesterol biosynthesis in rat liver slices, % inhibition of [14C]acetate incorporation in neutral lipids at 5 e10-5 concentration; format: functional; how it was run: as §2
Rattus norvegicus [6] = assay: Compound was tested for Enzyme induction effect in male rats treated for 5 days at dose 50 mg/kg aniline p-hydroxylase activity(per g) of liver; format: functional
How it was run: (§3)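 Male OFA-ICO SD rats were dosed orally for 5 days, with test compounds at 50 mg/kg/day and sodium phenobarbital at 75 mg/kg/day. Liver was homogenized in 1.15% KCl-0.01 M phosphate, pH 7.5. Microsomes were spun from the 9000g supernatant at 105000g and assayed for protein, cytochrome P-450, aniline p-hydroxylation (µmol p-aminophenol/20 min) and aminopyrine N-demethylation (µmol HCHO/5 min). Liver/body weight was also recorded. Mean ± SEM of four rats; Dunnett's test.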

Rattus norvegicus [7] = assay: Compound was tested for Enzyme induction effect in male rats treated for 5 days at dose 50 mg/kg aminopyrine N-demethylase activity(per g) of liver; format: functional; how it was run: as §3
Rattus norvegicus [8] = assay: Compound was tested for Enzyme induction effect in male rats treated for 5 days at dose 50 mg/kg concentration of cytochrome […]( mmol/mg) in protein; format: functional; how it was run: as §3
[9] = Compound was tested for Enzyme induction effect in male rats treated for 5 days at dose 50 mg/kg ratio of % liver weight to % body weight; format: functional; how it was run: as §3
Rattus norvegicus [10] = assay: Compound was tested for Enzyme induction effect in male rats treated for 5 days at dose 50 mg/kg concentration of microsomal proteins(mg/g) in liver; format: functional, organism-based; design: dose 50 mg/kg; how it was run: as §3
Rattus norvegicus [11] = assay: Percent change in high density lipoproteins cholesterol concentration in serum from hypercholesterolemic rats at dose 50 mg/kg (po); format: functional; how it was run: as §1
Rattus norvegicus [12] = assay: Percent change in total cholesterol concentration in serum from hypercholesterolemic rats at dose 50 mg/kg (po); format: functional
Rattus norvegicus [13] = assay: Percent change in total cholesterol concentration in serum from hypercholesterolemic rats at dose 10 mg/kg (po); format: functional; how it was run: as §1
Rattus norvegicus [14] = assay: Percent change in high density lipoproteins cholesterol concentration in serum from hypercholesterolemic rats at dose 10 mg/kg (po); format: functional; how it was run: as §1
Rattus norvegicus [15] = assay: Percent change in high density lipoproteins cholesterol concentration in serum from hypercholesterolemic rats at dose 30 mg/kg (po); format: functional; how it was run: as §1
Rattus norvegicus [16] = assay: Percent change in total cholesterol concentration in serum from hypercholesterolemic rats at dose 30 mg/kg (po); format: functional; how it was run: as §1
Rattus norvegicus [17] = assay: Compound was tested for Hepatic peroxisomal proliferation effect in male rats treated for 7 days at dose 50 mg/kg carnitine acetyl transferase activity(per mg) of protein; format: functional
How it was run: (§4)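 Male OFA-ICO SD rats received oral doses of 50 mg/kg/day for 1 week. Liver was homogenized in 0.25 M sucrose-0.01 M phosphate-0.1% ethanol, pH 7, then diluted in incubation buffer with 0.1% Triton X-100 and centrifuged. Supernatants were assayed for catalase (K, sec⁻¹), carnitine acetyltransferase (nmol CoASH/min) and cyanide-insensitive palmitoyl-CoA oxidation (nmol NAD⁺ reduced/min). Mean ± SEM of three rats; Dunnett's test.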

Rattus norvegicus [18] = assay: Compound was tested for Hepatic peroxisomal proliferation effect in male rats treated for 7 days at dose 50 mg/kg protein; format: functional
Rattus norvegicus [19] = assay: Compound was tested for Enzyme induction effect in male rats treated for 5 days at dose 75 mg/kg concentration of cytochrome […]( mmol/mg) in protein; format: functional; settings: dose 50 mg/kg; in the assay text read “50 mg/kg” for “75 mg/kg”; how it was run: as §3
Rattus norvegicus [20] = assay: Compound was tested for Enzyme induction effect in male rats treated for 5 days at dose 75 mg/kg aminopyrine N-demethylase activity(per g) of liver; format: functional; settings: dose 50 mg/kg; in the assay text read “50 mg/kg” for “75 mg/kg”; how it was run: as §3
Rattus norvegicus [21] = assay: Compound was tested for Hepatic peroxisomal proliferation effect in male rats treated for 7 days at dose 50 mg/kg concentration of hepatic proteins(mg/g) in liver; format: functional, organism-based; design: dose 50 mg/kg
Rattus norvegicus [22] = assay: Percent increase in liver weight in rats when a 50 mg/Kg dose was administered; format: functional
[23] = Compound was tested for Enzyme induction effect in male rats treated for 5 days at dose 75 mg/kg ratio of % liver weight to % body weight; format: functional; settings: dose 50 mg/kg; in the assay text read “50 mg/kg” for “75 mg/kg”; how it was run: as §3
[24] = Compound was tested for Hepatic peroxisomal proliferation effect in male rats treated for 7 days at dose 50 mg/kg ratio of % liver weight to % body weight; format: functional
[25] = Percent change in high density lipoprotein cholesterol
Rattus norvegicus [26] = assay: Compound was tested for Enzyme induction effect in male rats treated for 5 days at dose 50 mg/kg concentration of microsomal proteins(mg/g) in liver
Rattus norvegicus [27] = assay: Percent change in low density lipoproteins cholesterol concentration in serum from normocholesterolemic rats at dose 50 mg/kg (po)
Rattus norvegicus [28] = assay: Compound was tested for Hepatic peroxisomal proliferation effect in male rats treated for 7 days at dose 50 mg/kg palmitoyl-CoA oxidation activity(per mg) of protein; format: functional; how it was run: as §4
Rattus norvegicus [29] = assay: Compound was tested for Enzyme induction effect in male rats treated for 5 days at dose 75 mg/kg aniline p-hydroxylase activity(per g) of liver; format: functional; settings: dose 50 mg/kg; in the assay text read “50 mg/kg” for “75 mg/kg”; how it was run: as §3
Rattus norvegicus [30] = assay: Percent change in triglyceride concentration in serum from normocholesterolemic rats at dose 50 mg/kg (po)
Rattus norvegicus [31] = assay: Percent change in total cholesterol concentration in serum from hypercholesterolemic rats at dose 42.5 mg/kg (po); format: functional
Rattus norvegicus [32] = assay: Percent change in high density lipoproteins cholesterol concentration in serum from hypercholesterolemic rats at dose 42.5 mg/kg (po); format: functional; how it was run: as §1
Rattus norvegicus [33] = species: Rattus norvegicus; assay: Compound was tested in vitro for inhibition of Cholesterol biosynthesis in rat liver slices, % inhibition of [14C]acetate incorporation in cholesterol; format: functional; how it was run: as §2
Rattus norvegicus [34] = species: Rattus norvegicus; assay: Compound was tested in vitro for inhibition of Cholesterol biosynthesis in rat liver slices, % inhibition of [14C]acetate incorporation in neutral lipids; format: functional; how it was run: as §2
Rattus norvegicus [35] = assay: Percent change in low density lipoproteins cholesterol concentration in serum from normocholesterolemic rats at dose 100 mg/kg (po)
Rattus norvegicus [36] = assay: Percent change in total cholesterol concentration in serum from normocholesterolemic rats at dose 100 mg/kg (po)
Rattus norvegicus [37] = assay: Percent change in high density lipoproteins cholesterol concentration in serum from normocholesterolemic rats at dose 100 mg/kg (po)
Rattus norvegicus [38] = assay: Percent change in triglyceride concentration in serum from normocholesterolemic rats at dose 100 mg/kg (po)
Rattus norvegicus [39] = assay: Percent change in total cholesterol concentration in serum from hypercholesterolemic rats at dose 21 mg/kg (po); format: functional; how it was run: as §1
Rattus norvegicus [40] = assay: Percent change in high density lipoproteins cholesterol concentration in serum from hypercholesterolemic rats at dose 21 mg/kg (po); format: functional; how it was run: as §1
Rattus norvegicus [41] = assay: Percent change in triglyceride concentration in serum from normocholesterolemic rats at dose 200 mg/kg (po)
Rattus norvegicus [42] = assay: Percent change in low density lipoproteins cholesterol concentration in serum from normocholesterolemic rats at dose 200 mg/kg (po)
Rattus norvegicus [43] = assay: Percent change in high density lipoproteins cholesterol concentration in serum from normocholesterolemic rats at dose 200 mg/kg (po)
Rattus norvegicus [44] = assay: Percent change in total cholesterol concentration in serum from normocholesterolemic rats at dose 200 mg/kg (po)

O=C(O)c1cccc2c1C(=O)C(n1ccnc1)CC2 (stereo not given)
Change (Rattus norvegicus [1]): -4% | Change (Rattus norvegicus [2]): -9% | Change (Rattus norvegicus [3]): -19%

O=C1c2ccc(O)c(Br)c2CCC1n1ccnc1 (stereo not given)
Change (Rattus norvegicus [1]): 13% | Inhibition (Rattus norvegicus [4]): 0% | Inhibition (Rattus norvegicus [5]): 0% | Activity (Rattus norvegicus [6]): 0.67 | Activity (Rattus norvegicus [7]): 1.69 | Activity (Rattus norvegicus [8]): 0.98 | Ratio [9]: 3.24% | Concentration (Rattus norvegicus [10]): 28 | Change (Rattus norvegicus [11]): 109% | Change (Rattus norvegicus [12]): -44%

COc1ccc2c(c1)CCC(n1ccnc1)C2=O (stereo not given)
Change (Rattus norvegicus [1]): 0% | Change (Rattus norvegicus [13]): -37% | Change (Rattus norvegicus [14]): 34%

O=C1c2ccc(Br)cc2CCC1n1ccnc1 (stereo not given)
Change (Rattus norvegicus [1]): 31% | Change (Rattus norvegicus [15]): 228% | Change (Rattus norvegicus [16]): -84%

Cc1cccc(Nc2cc(Cl)nc(SCC(=O)NCCO)n2)c1C [PIRINIXIL]
Change (Rattus norvegicus [1]): 54% | Activity (Rattus norvegicus [17]): 69.8 | Activity (Rattus norvegicus [18]): 58.8 | Activity (Rattus norvegicus [19]): 0.82 | Activity (Rattus norvegicus [20]): 0.69 | Concentration (Rattus norvegicus [21]): 237 | Change (Rattus norvegicus [22]): 42% | Ratio [23]: 4.99% | Ratio [24]: 5.31% | Percent change in HDL cholesterol [25]: -9 | Change (Rattus norvegicus [12]; 50 mg/kg): -43% and -23% | Concentration (Rattus norvegicus [26]): 25 | Change (Rattus norvegicus [27]): -19% | Activity (Rattus norvegicus [28]): 16.2 | Activity (Rattus norvegicus [29]): 0.64 | Change (Rattus norvegicus [30]): -48%

CC1Oc2ccc(C(=O)O)cc2C(=O)C1n1ccnc1 (stereo not given)
Change (Rattus norvegicus [1]): 3% | Change (Rattus norvegicus [31]): -12% | Change (Rattus norvegicus [32]): -18%

CCCCCCCCCCCCn1ccnc1
Inhibition (Rattus norvegicus [33]): 66% | Inhibition (Rattus norvegicus [34]): 14%

CC(C)OC(=O)C(C)(C)Oc1ccc(C(=O)c2ccc(Cl)cc2)cc1 [FENOFIBRATE]
Change (Rattus norvegicus [35]): -31% | Change (Rattus norvegicus [22]): 38% | Percent change in HDL cholesterol [25]: 7 | Change (Rattus norvegicus [36]): -28% | Change (Rattus norvegicus [37]): -27% | Change (Rattus norvegicus [38]): -50%

CC1Oc2cc(O)c(Br)cc2C(=O)C1n1ccnc1 (stereo not given)
Change (Rattus norvegicus [1]): 1% | Change (Rattus norvegicus [39]): -10% | Change (Rattus norvegicus [40]): 2%

CCOC(=O)C(C)(C)Oc1ccc(Cl)cc1 [CLOFIBRATE]
Change (Rattus norvegicus [41]): -52% | Change (Rattus norvegicus [22]): 25% | Percent change in HDL cholesterol [25]: 13 | Change (Rattus norvegicus [42]): -40% | Change (Rattus norvegicus [43]): -32% | Change (Rattus norvegicus [44]): -35%

Reference: ChEMBL document CHEMBL1123418, “N-imidazolylchroman-4-ones, N-imidazolyl-1-tetralones, and their alcohols as hypolipemic agents raising high-density lipoproteins” (1986)
